# WT yeast gro inh – growth inhibition of WT yeast, mitochondrial fusion screen; mitochondrial fusion phenotypic screen, WT strain; inhibition, % at 10 µM; 190,000 tested, 2.1% active; AID 1362; in the data active = inhibition above about 58%; tested in S. cerevisiae
# b-catenin transl – beta-catenin nuclear translocation modulation; AID 1665; HeLa beta-catenin nuclear translocation, immunofluorescence imaging; 190,000 tested, 0.3% active; nuclear translocation activity, % at 5 µM;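 active = nuclear translocation activity above 50% at 5 µM, with a well cell count of 50 or more; inconclusive = wells under 50 cells across six images, flagged as toxic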;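 also: per-cell ratio of nuclear to cytoplasmic median beta-catenin stain intensity; plate controls were DMSO negative control for no effect and GSK-3 inhibitor IX positive control for full effect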
#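 Test system: human HeLa cell line; Doses: 5 µM primary, 0.02–20 µM confirmation; Incubation: 24 h compound exposure, 37°C; Detection: beta-catenin immunofluorescence imaging with DAPI; Read-out: beta-catenin nuclear/cytoplasmic ratio, % activation.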
# MT stabilize HCS – stabilizes microtubules in HeLa cells | HeLa tubulin immunostaining HCS, 24 h; share of cells brighter than vehicle mean+2SD | % tubulin-high responders, % at 10 µM | 200,000 tested, 0.83% active | AID 2205;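 active = plate Z-score above 3 for both tubulin-high and condensed-nucleus cell shares, with cell loss under 80%, at 10 µM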;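 also: anti alpha tubulin signal scored within the nucleus-defined area of each cell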
# KCC2 mod – modulates chloride dependent transport by human KCC2. KCC2 cells, thallium flux FluoZin-2 fluorescence. B-score of Tl+ flux slope (higher = more flux/activation; lower = inhibition) at 10 µM. 190,000 tested, 2.2% active. AID 1456;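 active = thallium flux slope and its plate-corrected score both differing from the plate sample mean at a set confidence after two filtering rounds, in either direction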;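 also: slope of fluorescence scaled to starting intensity during 10 to 20 s after thallium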
# Target sequence (Q9H2X9 whole entry, looked up): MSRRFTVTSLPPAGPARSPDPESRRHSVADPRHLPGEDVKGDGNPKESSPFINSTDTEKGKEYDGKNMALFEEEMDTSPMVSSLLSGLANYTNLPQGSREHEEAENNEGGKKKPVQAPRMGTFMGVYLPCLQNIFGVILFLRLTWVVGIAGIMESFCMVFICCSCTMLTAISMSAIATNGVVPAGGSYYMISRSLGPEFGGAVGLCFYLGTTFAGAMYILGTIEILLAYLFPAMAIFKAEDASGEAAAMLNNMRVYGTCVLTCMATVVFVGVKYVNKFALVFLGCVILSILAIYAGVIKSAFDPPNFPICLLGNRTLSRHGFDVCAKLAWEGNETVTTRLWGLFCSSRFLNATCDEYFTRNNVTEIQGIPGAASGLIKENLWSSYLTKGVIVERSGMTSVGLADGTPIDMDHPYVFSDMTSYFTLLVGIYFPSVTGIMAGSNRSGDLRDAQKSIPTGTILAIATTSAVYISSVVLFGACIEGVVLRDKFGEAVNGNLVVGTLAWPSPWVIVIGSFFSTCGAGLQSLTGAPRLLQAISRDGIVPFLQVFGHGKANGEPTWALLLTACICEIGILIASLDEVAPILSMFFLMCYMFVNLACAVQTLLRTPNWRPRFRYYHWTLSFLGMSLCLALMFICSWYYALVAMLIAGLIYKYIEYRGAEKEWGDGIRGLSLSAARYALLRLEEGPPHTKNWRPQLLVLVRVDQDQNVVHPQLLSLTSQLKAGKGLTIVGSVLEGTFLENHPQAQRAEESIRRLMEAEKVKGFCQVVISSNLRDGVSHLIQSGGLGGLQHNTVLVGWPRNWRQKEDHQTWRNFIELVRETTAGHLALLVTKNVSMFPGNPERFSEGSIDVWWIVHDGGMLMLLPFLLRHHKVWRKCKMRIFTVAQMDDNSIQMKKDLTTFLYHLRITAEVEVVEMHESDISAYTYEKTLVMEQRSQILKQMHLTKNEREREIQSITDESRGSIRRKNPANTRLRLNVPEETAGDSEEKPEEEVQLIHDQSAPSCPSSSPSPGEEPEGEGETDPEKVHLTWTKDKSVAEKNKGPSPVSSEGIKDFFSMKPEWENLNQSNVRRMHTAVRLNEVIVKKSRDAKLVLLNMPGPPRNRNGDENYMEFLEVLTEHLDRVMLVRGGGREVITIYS
# Pf gamet viab – kills late stage P. falciparum gametocytes; AID 743093; P. falciparum stage V gametocytes, ATP luminescence, 24 h; inhibition, % at 10.9 µM; 150,000 tested, 0.065% active;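 active = inhibition above the mean plus 3 SD of compounds within the control limits, set per campaign, cut at about 38% in these data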;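 also: 0% = DMSO wells and 100% = medium only without gametocytes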
# Active calls of the source: *; u = inconclusive; x = no result shown. A selection: hits, their analogues and other compounds. The true share with any hit is near 4%.
SMILES,WT yeast gro inh,b-catenin transl,MT stabilize HCS,KCC2 mod,Pf gamet viab
Cc1cccc(CSCCNC(=S)Nc2ccccc2)c1,71*,-2,4,-0.035,x
O=C(Nc1ccccc1C(=O)N/N=C/c1ccco1)c1ccccc1,19,-1,2,7.8*,x
CSc1nc(Sc2cccc(Cl)c2)c2ccccc2n1,59*,1,1,x,x
Cc1cc(NC(=S)N(Cc2ccc(Cl)cc2)Cc2ccc(C(=O)O)cc2)ccc1Cl,71*,0,2,-0.62,1
O=C(Nc1cccnc1)c1ccc(Cl)c(S(=O)(=O)N2CCCCCC2)c1,11,-6,2,-1,x
O=C(Nc1nc(-c2ccccn2)cs1)c1ccc(Br)s1,60*,3,4,39*,15
O=C(NC(=S)Nc1ccc2c(c1)OCCO2)c1ccccc1,6,-1,3,x,x
CC(C)c1nc(SCC(=O)Nc2nc3c(s2)CCCC3)c2ccccc2n1,62*,-4,2,x,x
CCC(=O)NC(c1ccc(OC)cc1)c1c(O)ccc2ccccc12 (stereo unspecified),-4,0,18*,-0.57,8
COC(=O)c1cccc(NS(=O)(=O)c2ccc(OC)cc2)c1C,8,53*,35*,0.19,x
O=C(Oc1ccc2cc(Br)ccc2c1)N1CCCCCC1,68*,-2,2,-0.83,x
CCn1c(CSc2nc3ccccc3s2)nc2ccccc21,63*,-6,1,-4.2,x
CN(C)S(=O)(=O)c1ccc(Cl)c(NC(=O)CN2CCN(Cc3ccc4c(c3)OCO4)CC2)c1,x,0,x,-0.36,1
C=CCn1c(=O)c(C(=O)Nc2ccccc2S(N)(=O)=O)c(O)c2ccccc21,3,0,3,0.24,2
O=C(c1ccccc1Cl)N1CCSCC1,x,2,x,1.2,0
CCc1cc2c(SCC(=O)c3ccccc3)ncnc2s1,23,x,3,0.62,17
Cc1onc(NC(=O)CSCC(=O)O)c1Br,x,-2,x,x,12
CN(C)c1ccc(-c2nn3c(-c4ccc(Cl)cc4Cl)nnc3s2)cc1,5,53*,30*,0.51,x
O=C1CC(c2cccc(Cl)c2)CC(O)=C1C=Nc1cccc(Cl)c1 (stereo unspecified),81*,0,2,-0.29,-3
CC(=O)c1c(C)oc2ccc(N(C(C)=O)S(=O)(=O)c3cccc4cccnc34)cc12,x,0,x,-1.1,-12
CSc1nnc(C)c(=O)n1COC(=O)/C=C/c1ccc2c(c1)OCO2,-15,0,3,-0.76,27
CCOC(=O)CC(=O)CSc1nc(-c2cccnc2)cc(C)c1C#N,60*,0,3,x,17
CCC(=O)Nc1sc(Cc2ccccc2)c(C)c1C(N)=O,74*,0,0,-0.063,x
Clc1ccc(N/N=C/c2cccnc2)cc1,59*,-1,3,-0.74,x
c1ccc(CNc2nc(-c3ccccc3)nc3ccccc23)cc1,x,x,x,x,8
SMILES,WT yeast gro inh,b-catenin transl,MT stabilize HCS,KCC2 mod,Pf gamet viab
CC1(c2ccc(Cl)cc2Cl)OCC(Cn2ccnc2)O1 (stereo unspecified),73*,2,36*,-0.44,6
Cc1cccc(NC(=S)NC(C)CCc2ccccc2)c1 (stereo unspecified),74*,0,5,-3,-35
Cc1ccc2c(c1)-c1c(ssc1=S)C(C)(C)N2C(=O)CSc1nncn1C,9,0,3,-1,x
N#C/C(=C/c1ccccc1[N+](=O)[O-])c1nnc2n1CCCCC2,1,1,2,0.057,-5
C/C(=N\Nc1cc(C)nc(-c2ccccc2O)n1)c1ccccc1,47,0,4,-0.28,-2
Cc1cc(C)c2sc(N(CCCN(C)C)C(=O)COc3ccc(Cl)cc3)nc2c1,89*,3,4,0.24,-16
Cc1ccc(N(CC(O)Cn2c3ccccc3c3ccccc32)S(C)(=O)=O)c(C)c1 (stereo unspecified),67*,-4,3,0.46,-4
c1ccc(-c2nnc(-c3ccccn3)nc2NC2CCCCC2)cc1,63*,2,8,-1.3,x
O=c1c2cc(Cl)ccc2nc(-c2ccc(Cl)c(Cl)c2)n1O,x,2,x,x,0
Cc1ccc(C(=O)NC(=S)Nc2ccc(S(=O)(=O)N(C)c3ccccc3)cc2)cc1,13,-4,3,-0.17,1
CCCCNS(=O)(=O)c1ccc2nc(-c3cccnc3)cc(C(=O)NCCCOCC)c2c1,-14,0,4,-0.98,x
Cc1ccc(-c2csc3nc[nH]c(=S)c23)cc1C,58,1,6,43*,19
CC(=O)N1c2ccc(Cl)cc2C2C=CCC2C1c1cccc2ccccc12 (stereo unspecified),5,82*,12*,-0.26,x
O=C(/C=C/c1ccccc1Cl)c1ccccc(=O)c1O,-17,x,11,31*,5
CC1CCN(c2ccc(C(=O)NCc3ccco3)cc2[N+](=O)[O-])CC1,44,0,3,-2.3,x
COc1ccc(C(=O)CSc2nnc3n2CCCN3C(=O)Nc2ccccc2)cc1,x,0,x,-0.13,-10
Cc1ccc(OCCC(=O)OCC(=O)Nc2cc(S(=O)(=O)N(C)C)ccc2C)cc1,-4,-2,2,0.096,x
COc1ccc(CCNC(=S)NCc2cccs2)cc1OC,14,0,2,0.027,-26
C=CCN(CC=C)C(=S)NC(=O)c1ccc(-c2ccccc2)cc1,66*,x,2,31*,x
CCCC(=O)Nc1cccc(C(=O)Nc2ccccc2OCC)c1,18,0,4,0.8,20
COc1ccc(-c2oc3ccc(-c4ccc5c(c4)OCO5)cc3c2-c2ccc(OC)nc2)cc1,x,x,x,x,15
CC(C)CCNC(=O)c1cc(-c2ccncc2)nc2ccc(S(=O)(=O)N3CCOCC3)cc12,2,-4,17*,0.38,-1
CCN1CCN(c2ccc(NC(=O)c3ccc4c(c3)OCO4)cc2)CC1,64*,0,3,-0.35,5
CC(C)Oc1ccc(C(=O)Nc2cccc3cccnc23)cc1,59*,-2,4,-1.7,5
CCn1ncc(C2=NOC(C(=O)NCc3ccccc3)C2)c1C (stereo unspecified),-7,64*,31*,0.95,16
Cc1ccccc1N=C(NOCc1ccc(Cl)cc1Cl)c1nonc1N,78*,x,2,1,x

# From PubChem
